Assay results as given in ChEMBL document CHEMBL5329147, “Synthesis of tryptanthrin appended dispiropyrrolidine oxindoles and their antibacterial evaluation” (RSC Med Chem, 2023).
In brackets after ≈: the same amount, converted by molar mass.

Columns and labels:
[1] = test system: Pseudomonas aeruginosa; test: Antibacterial activity against Pseudomonas aeruginosa ATCC 27853 assessed as bacterial growth inhibition incubated for 18 to 24 hrs by broth microdilution method; format: functional; conditions: time 18-24 hrs
Outline: (§1)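 CLSI broth microdilution. Overnight starter cultures (single colony, MHBII, 37 °C, shaking 18–24 h) were diluted by OD600 to 10^6 CFU/mL in MHBII. Two-fold dilutions from […] were made from 10 mg/mL DMSO stocks, then incubated 37 °C for 18-24 h. The MIC was the lowest concentration with no visible growth. Three independent runs, duplicate samples.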

[2] = test system: Acinetobacter baumannii; test: Antibacterial activity against Acinetobacter baumannii BAA-1605 assessed as bacterial growth inhibition incubated for 18 to 24 hrs by broth microdilution method; format: functional; conditions: time 18-24 hrs; outline: as §1
[3] = test system: Klebsiella pneumoniae; test: Antibacterial activity against Klebsiella pneumoniae BAA 1705 assessed as bacterial growth inhibition incubated for 18 to 24 hrs by broth microdilution method; format: functional; conditions: time 18-24 hrs; outline: as §1
[4] = test system: Escherichia coli; test: Antibacterial activity against Escherichia coli ATCC 25922 assessed as bacterial growth inhibition incubated for 18 to 24 hrs by broth microdilution method; format: functional; conditions: time 18-24 hrs; outline: as §1
[5] = test system: Staphylococcus aureus; test: Antibacterial activity against Staphylococcus aureus ATCC 29213 assessed as bacterial growth inhibition incubated for 18 to 24 hrs by broth microdilution method; format: functional; conditions: time 18-24 hrs; outline: as §1
[6] = test system: Staphylococcus aureus; test: Synergistic antibacterial activity against Staphylococcus aureus ATCC 29213 assessed as bacterial growth inhibition incubated for 24 hrs in presence of (S)-8''-Bromo-1-ethyl-1'-methyl-2,12''-dioxo-12''H-dispiro[indoline-3,4'-pyrrolidine-2',6''-indolo[2,1-b]quinazoline]-3',3'-dicarbonitrile by checkerboard assay; format: functional
Outline: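 Checkerboard in 96-well plates: two-fold serial dilutions, one agent along abscissa, partner antibiotic along ordinate. Wells received ~10⁵ CFU/mL S. aureus ATCC 29213 in MHBII. Incubation 37 °C, 24 h. ΣFIC = FIC A + FIC B, each FIC being combination MIC divided by MIC alone.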

[7] = test system: Staphylococcus aureus; test: Antibacterial activity against vancomycin resistant Staphylococcus aureus […] 12 assessed as bacterial growth inhibition incubated for 18 to 24 hrs by broth microdilution method; format: functional; conditions: time 18-24 hrs
Outline: (§2)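 CLSI broth microdilution in MHBII; overnight starter cultures (single MHA colony, 37 °C, shaking) adjusted by OD600 to 10^6 CFU/mL. Compounds from DMSO stocks (10 mg/mL), two-fold series 64–0.5 mg/L. Incubation 37 °C, 18-24 h. MIC = lowest concentration with no visible growth. Three independent determinations, each in duplicate.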

[8] = test system: Staphylococcus aureus; test: Bactericidal activity against Staphylococcus aureus ATCC 29213 assessed as reduction in bacterial load at 10 times of MIC incubated for 24 hrs by time kill analysis; format: functional; design: scale not given: the % may be the effect or the level left
Outline: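 Time-kill assay. ~10^6 CFU/mL in MHBII was exposed to 1X and 10X MIC, 37 °C with shaking for 24 h. Samples were taken at 0, 1, 6 and 24 h, serially diluted in PBS, plated on MHA and incubated 37 °C 18–20 h. Colonies were counted as CFU/mL survivors. Three repeats in duplicate; mean plotted.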

[9] = test system: Staphylococcus aureus; test: Antibacterial activity against vancomycin resistant Staphylococcus aureus […] 4 assessed as bacterial growth inhibition incubated for 18 to 24 hrs by broth microdilution method; format: functional; conditions: time 18-24 hrs; outline: as §2
[10] = Selectivity ratio of CC50 for African green monkey Vero cells to MIC against Staphylococcus aureus ATCC 29213; format: toxicity, cell-based
[11] = test system: Staphylococcus aureus; test: Antibacterial activity against methicillin resistant Staphylococcus aureus NRS 194 assessed as bacterial growth inhibition incubated for 18 to 24 hrs by broth microdilution method; format: functional; conditions: time 18-24 hrs; outline: as §2
[12] = test system: Staphylococcus aureus; test: Antibacterial activity against methicillin resistant Staphylococcus aureus NRS 198 assessed as bacterial growth inhibition incubated for 18 to 24 hrs by broth microdilution method; format: functional; conditions: time 18-24 hrs; outline: as §2
[13] = test system: Vero; test: Cytotoxicity against African green monkey Vero cells assessed as cell viability incubated for 72 hrs by MTT assay; format: toxicity, cell-based; conditions: chlorocebus sabaeus
Outline: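 MTT assay on Vero cells, ~10^3 cells/well, 37 °C, 5% CO2. Compound was added at 24 h (100-12.5 μg/mL) for 72 h, then MTT for 4 h at 37 °C. Formazan was dissolved in DMSO and read at 540 nm. CC50 was the lowest concentration giving 50% viability loss. Doxorubicin positive control; triplicate.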

[14] = test system: Staphylococcus aureus; test: Antibacterial activity against methicillin sensitive Staphylococcus aureus ATCC 29213 assessed as bacterial growth inhibition incubated for 18 to 24 hrs by broth microdilution method; format: functional; conditions: time 18-24 hrs; outline: as §2
[15] = test system: Staphylococcus aureus; test: Antibacterial activity against methicillin resistant Staphylococcus aureus NRS 119 assessed as bacterial growth inhibition incubated for 18 to 24 hrs by broth microdilution method; format: functional; conditions: time 18-24 hrs; outline: as §2
[16] = test system: Staphylococcus aureus; test: Antibacterial activity against methicillin resistant Staphylococcus aureus NRS 186 assessed as bacterial growth inhibition incubated for 18 to 24 hrs by broth microdilution method; format: functional; conditions: time 18-24 hrs; outline: as §2
[17] = test system: Staphylococcus aureus; test: Antibacterial activity against methicillin resistant Staphylococcus aureus NRS 193 assessed as bacterial growth inhibition incubated for 18 to 24 hrs by broth microdilution method; format: functional; conditions: time 18-24 hrs; outline: as §2
[18] = test system: Staphylococcus aureus; test: Antibacterial activity against methicillin resistant Staphylococcus aureus NRS 191 assessed as bacterial growth inhibition incubated for 18 to 24 hrs by broth microdilution method; format: functional; conditions: time 18-24 hrs; outline: as §2
[19] = test system: Staphylococcus aureus; test: Antibacterial activity against methicillin resistant Staphylococcus aureus NRS 129 assessed as bacterial growth inhibition incubated for 18 to 24 hrs by broth microdilution method; format: functional; conditions: time 18-24 hrs; outline: as §2
[20] = test system: Staphylococcus aureus; test: Antibacterial activity against methicillin resistant Staphylococcus aureus NRS 192 assessed as bacterial growth inhibition incubated for 18 to 24 hrs by broth microdilution method; format: functional; conditions: time 18-24 hrs; outline: as §2
[21] = Staphylococcus aureus, ATCC 29213, read-out: MIC

Molecule	MIC [1] [µg/mL]	MIC [2] [µg/mL]	MIC [3] [µg/mL]	MIC [4] [µg/mL]	MIC [5, 21] [µg/mL]	MIC [6] [µg/mL]	other results
CCN1C(=O)[C@@]2(CN(C)C3(c4cc(I)ccc4-n4c3nc3ccccc3c4=O)C2(C#N)C#N)c2ccccc21 (stereo partly specified)	> 64	> 64	> 64	> 64	0.25 (≈ 0.4 µM)		
CCCCCCCCCC(=O)N[C@@H](Cc1c[nH]c2ccccc12)C(=O)N[C@H](CC(N)=O)C(=O)N[C@@H](CC(=O)O)C(=O)N[C@@H]1C(=O)NCC(=O)N[C@@H](CCCN)C(=O)N[C@@H](CC(=O)O)C(=O)N[C@H](C)C(=O)N[C@@H](CC(=O)O)C(=O)NCC(=O)N[C@H](CO)C(=O)N[C@@H]([C@H](C)CC(=O)O)C(=O)N[C@@H](CC(=O)c2ccccc2N)C(=O)O[C@@H]1C					1 (≈ 0.617 µM)	1	
CN[C@H](CC(C)C)C(=O)N[C@H]1C(=O)N[C@@H](CC(N)=O)C(=O)N[C@H]2C(=O)N[C@H]3C(=O)N[C@H](C(=O)N[C@H](C(=O)O)c4cc(O)cc(O)c4-c4cc3ccc4O)[C@H](O)c3ccc(c(Cl)c3)Oc3cc2cc(c3O[C@@H]2O[C@H](CO)[C@@H](O)[C@H](O)[C@H]2O[C@H]2C[C@](C)(N)[C@H](O)[C@H](C)O2)Oc2ccc(cc2Cl)[C@H]1O [VANCOMYCIN]							MIC [7]: > 64 µg/mL; Activity [8]: 100%; MIC [9]: > 64 µg/mL
CCN1C(=O)[C@]2(c3cc(Cl)ccc31)C(Cc1c[nH]c3ccccc13)NC1(c3cc(Cl)ccc3-n3c1nc1ccccc1c3=O)C2(C#N)C#N (stereo partly specified)	> 64	> 64	> 64	> 64	0.25 (≈ 0.366 µM)		
CCN1C(=O)[C@]2(c3ccccc31)C(C(=O)NCC(=O)O)NC1(c3cc(Cl)ccc3-n3c1nc1ccccc1c3=O)C2(C#N)C#N (stereo partly specified)	> 64	> 64	> 64	> 64	1 (≈ 1.61 µM)		selectivity ratio [10]: 10
CCN1C(=O)[C@]2(c3ccccc31)C1CCCN1C1(c3ccccc3-n3c1nc1ccccc1c3=O)C2(C#N)C#N (stereo partly specified)	> 64	> 64	> 64	> 64	0.25 (≈ 0.477 µM)		
CC(C)(O/N=C(\C(=O)N[C@@H]1C(=O)N2C(C(=O)[O-])=C(C[n+]3ccccc3)CS[C@H]12)c1csc(N)n1)C(=O)O [CEFTAZIDIME]					8 (≈ 14.6 µM)	8	
CCN1C(=O)[C@@]2(CN(C)C3(c4cc(OC)ccc4-n4c3nc3ccccc3c4=O)C2(C#N)C#N)c2ccccc21 (stereo partly specified)	> 64	> 64	> 64	> 64	0.125 (≈ 0.236 µM)		MIC [11]: 0.5 µg/mL (≈ 0.946 µM); MIC [7]: 8 µg/mL (≈ 15.1 µM); MIC [12]: 0.5 µg/mL (≈ 0.946 µM); Activity [13]: Non-Toxic; MIC [14]: 0.5 µg/mL (≈ 0.946 µM); MIC [15]: 0.25 µg/mL (≈ 0.473 µM); selectivity ratio [10]: > 80; MIC [16]: 0.5 µg/mL (≈ 0.946 µM); MIC [17]: 0.5 µg/mL (≈ 0.946 µM); MIC [18]: 0.25 µg/mL (≈ 0.473 µM); MIC [19]: 0.25 µg/mL (≈ 0.473 µM); MIC [20]: 0.5 µg/mL (≈ 0.946 µM); MIC [9]: 0.5 µg/mL (≈ 0.946 µM)
CCN1C(=O)[C@@]2(CN(C)C3(c4cc(I)ccc4-n4c3nc3ccc(Cl)cc3c4=O)C2(C#N)C#N)c2ccccc21 (stereo partly specified)	> 64	> 64	> 64	> 64	1 (≈ 1.52 µM)		
CO[C@H]1/C=C/O[C@@]2(C)Oc3c(C)c(O)c4c(O)c(c(/C=N/N5CCN(C)CC5)c(O)c4c3C2=O)NC(=O)/C(C)=C\C=C\[C@H](C)[C@H](O)[C@@H](C)[C@@H](O)[C@@H](C)[C@H](OC(C)=O)[C@@H]1C [RIFAMPIN]					0.008 (≈ 0.00972 µM)	0.008	
C[C@H]1COc2c(N3CCN(C)CC3)c(F)cc3c(=O)c(C(=O)O)cn1c23 [LEVOFLOXACIN ANHYDROUS]			64 (≈ 177 µM)		0.125 (≈ 0.346 µM)	0.125	MIC [11]: 0.125 µg/mL (≈ 0.346 µM); MIC [7]: 32 µg/mL (≈ 88.6 µM); MIC [12]: 32 µg/mL (≈ 88.6 µM); MIC [14]: 0.125 µg/mL (≈ 0.346 µM); MIC [15]: 16 µg/mL (≈ 44.3 µM); MIC [16]: 4 µg/mL (≈ 11.1 µM); MIC [17]: 32 µg/mL (≈ 88.6 µM); MIC [18]: 16 µg/mL (≈ 44.3 µM); MIC [19]: 0.25 µg/mL (≈ 0.692 µM); MIC [20]: 4 µg/mL (≈ 11.1 µM); MIC [5]: 0.25 µg/mL (≈ 0.692 µM); MIC [9]: > 64 µg/mL
CCN1C(=O)[C@@]2(CN(C)C3(c4ccccc4-n4c3nc3ccccc3c4=O)C2(C#N)C#N)c2ccccc21 (stereo partly specified)	> 64	> 64	> 64	> 64	1 (≈ 2.01 µM)		
GENTAMICIN						0.25	MIC [5]: 0.25 µg/mL
C[C@@H](O)[C@H]1C(=O)N2C(C(=O)O)=C(S[C@@H]3CN[C@H](C(=O)N(C)C)C3)[C@H](C)[C@H]12 [MEROPENEM]					0.063 (≈ 0.164 µM)	0.63	MIC [11]: 1 µg/mL (≈ 2.61 µM); MIC [7]: 8 µg/mL (≈ 20.9 µM); MIC [12]: 64 µg/mL (≈ 167 µM); MIC [14]: 0.125 µg/mL (≈ 0.326 µM); MIC [15]: 64 µg/mL (≈ 167 µM); MIC [16]: 8 µg/mL (≈ 20.9 µM); MIC [17]: 64 µg/mL (≈ 167 µM); MIC [18]: 64 µg/mL (≈ 167 µM); MIC [19]: 4 µg/mL (≈ 10.4 µM); MIC [20]: 8 µg/mL (≈ 20.9 µM); MIC [9]: 64 µg/mL (≈ 167 µM)
CCN1C(=O)[C@]2(c3ccccc31)C(Cc1ccccc1)NC1(c3cc(Br)ccc3-n3c1nc1ccccc1c3=O)C2(C#N)C#N (stereo partly specified)	> 64	> 64	> 64	> 64	0.25 (≈ 0.383 µM)		
CN(C)c1ccc(O)c2c1C[C@H]1C[C@H]3[C@H](N(C)C)C(O)=C(C(N)=O)C(=O)[C@@]3(O)C(O)=C1C2=O [MINOCYCLINE]					0.125 (≈ 0.273 µM)	0.125	
CN1C(=O)[C@@]2(CN(C)C3(c4ccccc4-n4c3nc3ccccc3c4=O)C2(C#N)C#N)c2ccccc21 (stereo partly specified)	> 64	> 64	> 64	> 64	8 (≈ 16.5 µM)		
CCN1C(=O)[C@@]2(CN(C)C3(c4cc([N+](=O)[O-])ccc4-n4c3nc3ccccc3c4=O)C2(C#N)C#N)c2ccccc21 (stereo partly specified)	> 64	> 64	> 64	> 64	0.25 (≈ 0.46 µM)		selectivity ratio [10]: < 10
